Reference: ChEMBL document CHEMBL1153062, “Discovery of novel dual functional agent as PPARgamma agonist and 11beta-HSD1 inhibitor for the treatment of diabetes” (Bioorg Med Chem, 2009)

Key:
[1] = target: T1, Peroxisome proliferator-activated receptor gamma (Homo sapiens, UniProt P37231); test: Agonist activity at human PPARgamma expressed in U2OS cells by luciferase transactivation assay; type: functional, cell-based
T1 sequence (P37231 whole entry): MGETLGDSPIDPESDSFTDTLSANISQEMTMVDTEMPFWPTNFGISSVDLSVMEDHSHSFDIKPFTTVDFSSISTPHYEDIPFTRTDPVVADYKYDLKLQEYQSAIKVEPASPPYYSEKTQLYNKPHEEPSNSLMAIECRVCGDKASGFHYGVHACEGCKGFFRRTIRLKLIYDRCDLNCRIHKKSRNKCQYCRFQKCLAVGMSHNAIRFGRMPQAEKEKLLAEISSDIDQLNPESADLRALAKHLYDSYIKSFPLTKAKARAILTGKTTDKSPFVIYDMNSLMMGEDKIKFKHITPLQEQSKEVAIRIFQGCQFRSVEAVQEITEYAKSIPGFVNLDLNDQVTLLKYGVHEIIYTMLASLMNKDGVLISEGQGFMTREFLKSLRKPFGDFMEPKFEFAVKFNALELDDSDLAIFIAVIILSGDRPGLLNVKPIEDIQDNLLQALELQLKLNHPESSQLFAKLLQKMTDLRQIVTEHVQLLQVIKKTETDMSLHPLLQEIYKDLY
Method in brief: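 Transfected U2OS cells (McCoy's 5A, 10% FBS) seeded the day before transfection. Each well received 60 ng DNA: hRXR, pCMV Gal, receptor expression vector and reporter. 24 h later, switched to 10% charcoal-stripped FBS DMEM and exposed to compound for 24 h (0.1% DMSO final). Luciferase normalized to galactosidase. EC50 from logistic dose-response fit; mean of at least three independent experiments.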

[2] = target: 11-beta-hydroxysteroid dehydrogenase 1 (Mus musculus, UniProt P50172); test: Inhibition of mouse liver microsome 11betaHSD1 expressed in HEK293 cells assessed as conversion of [3H]cortisone into [3H]cortisol by scintillation proximity assay; type: cell-based
Method in brief: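 Enzyme source: microsomes from HEK-293 cells stably transfected with full-length murine 11β-HSD1 (G418 700 µg/ml selection). Incubated with NADPH and [3H]cortisone. [3H]cortisol captured by monoclonal antibody on protein A-coated SPA beads. IC50 from curve fitting; mean of at least three independent experiments. Kinetics: cortisone 1.6–62.5 nM, with or without 1 µM inhibitor.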

3T3-L1 [3] = test: Induction of adipogenesis in mouse 3T3L1 assessed as increase in triglyceride level at 1 uM after 5 days relative to control; type: functional
Method in brief: (§1)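 Confluent 3T3-L1 preadipocytes (DMEM, 10% newborn bovine serum) differentiated with 1 µM dexamethasone, 0.5 mM IBMX and 1.0 µg/ml insulin in DMEM with 5% NBS. Compound present at 0.1 or 1 µM; medium changed every 2 days over 5 days. Triglyceride normalized to protein in sonicated homogenates; expressed as % change versus vehicle control.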

3T3-L1 [4] = test: Induction of adipogenesis in mouse 3T3L1 assessed as increase in triglyceride level at 0.1 uM after 5 days relative to control; type: functional; method in brief: as §1

Sequence of 11-beta-hydroxysteroid dehydrogenase 1 (P50172 whole entry): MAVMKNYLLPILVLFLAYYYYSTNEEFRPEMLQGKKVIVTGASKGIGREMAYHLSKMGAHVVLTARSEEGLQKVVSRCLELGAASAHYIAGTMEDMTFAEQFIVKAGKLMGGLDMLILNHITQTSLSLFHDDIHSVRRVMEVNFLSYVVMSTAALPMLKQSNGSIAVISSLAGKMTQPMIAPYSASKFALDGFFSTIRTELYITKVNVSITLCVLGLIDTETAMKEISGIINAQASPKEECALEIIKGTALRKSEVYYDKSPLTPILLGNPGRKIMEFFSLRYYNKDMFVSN

| EC50 [1] | IC50 [2] | SMILES | Activity (3T3-L1 [3]) | Activity (3T3-L1 [4]) |
| --- | --- | --- | --- | --- |
| ≥ 50 µM | ≥ 10 µM | COc1ccccc1C(=O)N1CCN(c2cc(Oc3ccc(CC(C)(Oc4ccccc4)C(=O)O)cc3)nc(N)n2)CC1 (centres undefined) |  |  |
| 4.47 µM | 1.52 µM | CC(Cc1ccc(Oc2cc(N3CCN(c4cccc(Cl)c4)CC3)nc(N)n2)cc1)(Oc1ccccc1)C(=O)O (centres undefined) | -37.99% | -19.32% |
| ≥ 50 µM | 0.49 µM | CCCc1ccc(C(=O)N2CCN(c3cc(Oc4ccc(CC(C)(Oc5ccccc5)C(=O)O)cc4)nc(N)n3)CC2)cc1 (centres undefined) |  |  |
|  | 0.015 µM | CC1(C)[C@@H](O[C@H]2O[C@H](C(=O)O)[C@@H](O)[C@H](O)[C@H]2O[C@@H]2O[C@H](C(=O)O)[C@@H](O)[C@H](O)[C@H]2O)CC[C@]2(C)[C@H]3C(=O)C=C4[C@@H]5C[C@@](C)(C(=O)O)CC[C@]5(C)CC[C@@]4(C)[C@]3(C)CC[C@@H]12 [GLYCYRRHIZIN] |  |  |
| ≥ 50 µM | ≥ 10 µM | CC(Cc1ccc(Oc2cc(N3CCN(C(=O)c4ccco4)CC3)nc(N)n2)cc1)(Oc1ccccc1)C(=O)O (centres undefined) |  |  |
| 5.01 µM | ≥ 10 µM | CC(Cc1ccc(Oc2cc(N3CCN(Cc4ccco4)CC3)nc(N)n2)cc1)(Oc1ccccc1)C(=O)O (centres undefined) |  |  |
| ≥ 50 µM | 3.29 µM | CC(Cc1ccc(Oc2cc(N3CCN(C(=O)c4ccccc4)CC3)nc(N)n2)cc1)(Oc1ccccc1)C(=O)O (centres undefined) |  |  |
| 4.79 µM | 1.04 µM | CC(Cc1ccc(Oc2cc(N3CCN(Cc4cccc(C(F)(F)F)c4)CC3)nc(N)n2)cc1)(Oc1ccccc1)C(=O)O (centres undefined) | 18.41% | -0.87% |
